Source: ChEMBL document CHEMBL2384906, “Biological activity, design, synthesis and structure activity relationship of some novel derivatives of curcumin containing sulfonamides” (Eur J Med Chem, 2013)
Values after ≈ are worked out from the molar mass of the structure shown. Active and inactive are the calls of the source. The calls are words filed in the database; no cut-off is given here.

What was measured:
Mus musculus = test: Antiinflammatory activity in mouse assessed as inhibition of carrageenan-induced increase in paw volume at 200 mg/kg administered 1 hr prior to carrageenan challenge measured after 3 hrs relative to control; format: functional
Summary of the method: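 Mice were fasted 2 h and placed in groups of five. Controls received saline i.p. Phenylbutazone was given at 100 mg/kg i.p., curcumin at 200 mg/kg i.p., and derivatives at 200 mg/kg. After 1 h, 0.1 mL of 1% carrageenan in saline was injected subplantar into the right hind paw. Paw volume was followed by plethysmometer for 3 h, and % inhibition was calculated as (Vc − Vt)/Vc × 100.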

HCT-116 = test: Cytotoxicity against human HCT116 cells after 24 hrs by MTT assay; format: functional, cell-based
Summary of the method: (§1)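 The MTT assay seeded 5 × 10⁴ cells per well and grew them 24 h in RPMI 1640 with compound at 2.5–200 µM. Medium without cells was the blank and adriamycin the positive control. MTT was added for 4 h at 37 °C, formazan was solubilised, and absorbance was read at 570 nm. IC50 is the concentration that cuts viability 50% against untreated cells.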

QG-56 = test: Cytotoxicity against human QG56 cells after 24 hrs by MTT assay; format: functional, cell-based; summary of the method: as §1
HeLa = test: Cytotoxicity against human HeLa cells after 24 hrs by MTT assay; format: functional, cell-based; summary of the method: as §1
HepG2 = test: Cytotoxicity against human HepG2 cells after 24 hrs by MTT assay; format: functional, cell-based; summary of the method: as §1
Trichoderma viride [1] = test: Antifungal activity against Trichoderma viride MTCC 1107 after 48 hrs; format: functional; settings: MTCC 1107, 48 h
Trichoderma viride [2] = test: Antifungal activity against Trichoderma viride MTCC 1107 assessed as zone of inhibition at 20 uM after 48 hrs by disc diffusion method; format: functional; settings: MTCC 1107, 48 h, read-out: IZ
Summary of the method: (§2)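 Spores from 4-day potato dextrose agar cultures, suspended in sterile water at 1.5 × 10⁵ CFU/mL. 0.2 mL was spread on potato dextrose agar. 5 mm filter-paper discs soaked with test compound were laid on the lawn. Incubation was 48 h at 28 °C, then the inhibition zone was measured in mm. Fluconazole was the positive control and acetone the negative control.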

Trichoderma viride [3] = test: Antifungal activity against Trichoderma viride MTCC 1107 assessed as zone of inhibition at 40 uM after 48 hrs by disc diffusion method; format: functional; settings: MTCC 1107, 48 h, read-out: IZ; summary of the method: as §2
Trichoderma viride [4] = test: Antifungal activity against Trichoderma viride MTCC 1107 assessed as zone of inhibition at 80 uM after 48 hrs by disc diffusion method; format: functional; settings: MTCC 1107, 48 h, read-out: IZ; summary of the method: as §2
Curvularia lunata [5] = test: Antifungal activity against Curvularia lunata MTCC 581 after 48 hrs; format: functional; settings: MTCC 581, 48 h
Curvularia lunata [6] = test: Antifungal activity against Curvularia lunata MTCC 581 assessed as zone of inhibition at 20 uM after 48 hrs by disc diffusion method; format: functional; settings: MTCC 581, 48 h, read-out: IZ; summary of the method: as §2
Curvularia lunata [7] = test: Antifungal activity against Curvularia lunata MTCC 581 assessed as zone of inhibition at 40 uM after 48 hrs by disc diffusion method; format: functional; settings: MTCC 581, 48 h, read-out: IZ; summary of the method: as §2
Aspergillus flavus [8] = test: Antifungal activity against Aspergillus flavus MTCC 1021 after 48 hrs; format: functional; settings: MTCC 1021, 48 h
Curvularia lunata [9] = test: Antifungal activity against Curvularia lunata MTCC 581 assessed as zone of inhibition at 80 uM after 48 hrs by disc diffusion method; format: functional; settings: MTCC 581, 48 h, read-out: IZ; summary of the method: as §2
Aspergillus flavus [10] = test: Antifungal activity against Aspergillus flavus MTCC 1021 assessed as zone of inhibition at 20 uM after 48 hrs by disc diffusion method; format: functional; summary of the method: as §2
Aspergillus flavus [11] = test: Antifungal activity against Aspergillus flavus MTCC 1021 assessed as zone of inhibition at 40 uM after 48 hrs by disc diffusion method; format: functional; settings: MTCC 1021, 48 h, read-out: IZ; summary of the method: as §2
Aspergillus flavus [12] = test: Antifungal activity against Aspergillus flavus MTCC 1021 assessed as zone of inhibition at 80 uM after 48 hrs by disc diffusion method; format: functional; settings: MTCC 1021, 48 h, read-out: IZ; summary of the method: as §2
Aspergillus niger [13] = test: Antifungal activity against Aspergillus niger MTCC 1108 after 48 hrs; format: functional; settings: MTCC 1108, 48 h
Aspergillus niger [14] = test: Antifungal activity against Aspergillus niger MTCC 1108 assessed as zone of inhibition at 20 uM after 48 hrs by disc diffusion method; format: functional; summary of the method: as §2
Aspergillus niger [15] = test: Antifungal activity against Aspergillus niger MTCC 1108 assessed as zone of inhibition at 40 uM after 48 hrs by disc diffusion method; format: functional; settings: MTCC 1108, 48 h, read-out: IZ; summary of the method: as §2
Aspergillus niger [16] = test: Antifungal activity against Aspergillus niger MTCC 1108 assessed as zone of inhibition at 80 uM after 48 hrs by disc diffusion method; format: functional; settings: MTCC 1108, 48 h, read-out: IZ; summary of the method: as §2
Escherichia coli [17] = test: Antimicrobial activity against Escherichia coli ATCC 35218 after 24 hrs by broth micro serial dilution method; format: functional; settings: ATCC 35218, 24 h
Summary of the method: (§3)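 This was broth microdilution in autoclaved Mueller-Hinton broth. 150 µL of compound per well was serially diluted […], and 50 µL of test organism was added. Plates were incubated 24 h at 37 °C and optical density was read.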

Escherichia coli [18] = test: Antimicrobial activity against Escherichia coli ATCC 35218 assessed as diameter of inhibition zone at 20 uM after 24 hrs by Kirby -Baur disc diffusion method; format: functional; settings: ATCC 35218, 24 h, read-out: DIZ
Summary of the method: (§4)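 Kirby-Bauer disc diffusion was used. Acetone stocks (160 µM) were serially doubled down to 80, 40 and 20 µM. 4 µL of each went onto 5 mm sterile paper discs, which were dried 30 min at 50 °C. Inoculum was 1.5 × 10⁸ CFU/mL diluted to 3 × 10² CFU/mL, and 50 µL was spread on Mueller-Hinton agar. After 24 h at 37 °C the inhibition-zone diameter was measured. Ciprofloxacin served as positive control.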

Escherichia coli [19] = test: Antimicrobial activity against Escherichia coli ATCC 35218 assessed as diameter of inhibition zone at 40 uM after 24 hrs by Kirby -Baur disc diffusion method; format: functional; settings: ATCC 35218, 24 h, read-out: DIZ; summary of the method: as §4
Escherichia coli [20] = test: Antimicrobial activity against Escherichia coli ATCC 35218 assessed as diameter of inhibition zone at 80 uM after 24 hrs by Kirby -Baur disc diffusion method; format: functional; settings: ATCC 35218, 24 h, read-out: DIZ; summary of the method: as §4
Pseudomonas aeruginosa [21] = test: Antimicrobial activity against Pseudomonas aeruginosa ATCC 15499 after 24 hrs by broth micro serial dilution method; format: functional; settings: ATCC 15499, 24 h; summary of the method: as §3
Pseudomonas aeruginosa [22] = test: Antimicrobial activity against Pseudomonas aeruginosa ATCC 15499 assessed as diameter of inhibition zone at 20 uM after 24 hrs by Kirby -Baur disc diffusion method; format: functional; settings: ATCC 15499, 24 h, read-out: DIZ; summary of the method: as §4
Pseudomonas aeruginosa [23] = test: Antimicrobial activity against Pseudomonas aeruginosa ATCC 15499 assessed as diameter of inhibition zone at 40 uM after 24 hrs by Kirby -Baur disc diffusion method; format: functional; settings: ATCC 15499, 24 h, read-out: DIZ; summary of the method: as §4
Pseudomonas aeruginosa [24] = test: Antimicrobial activity against Pseudomonas aeruginosa ATCC 15499 assessed as diameter of inhibition zone at 80 uM after 24 hrs by Kirby -Baur disc diffusion method; format: functional; settings: ATCC 15499, 24 h, read-out: DIZ; summary of the method: as §4
Salmonella typhi [25] = test: Antimicrobial activity against Salmonella typhi ATCC 23564 after 24 hrs by broth micro serial dilution method; format: functional, Salmonella enterica subsp. enterica serovar Typhi; settings: Salmonella enterica, ATCC 23564, 24 h
Salmonella typhi [26] = test: Antimicrobial activity against Salmonella typhi ATCC 23564 assessed as diameter of inhibition zone at 20 uM after 24 hrs by Kirby -Baur disc diffusion method; format: functional, Salmonella enterica subsp. enterica serovar Typhi; settings: Salmonella enterica, ATCC 23564, 24 h; read-out: DIZ
Salmonella typhi [27] = test: Antimicrobial activity against Salmonella typhi ATCC 23564 assessed as diameter of inhibition zone at 40 uM after 24 hrs by Kirby -Baur disc diffusion method; format: functional, Salmonella enterica subsp. enterica serovar Typhi; settings: Salmonella enterica, ATCC 23564, 24 h; read-out: DIZ
Salmonella typhi [28] = test: Antimicrobial activity against Salmonella typhi ATCC 23564 assessed as diameter of inhibition zone at 80 uM after 24 hrs by Kirby -Baur disc diffusion method; format: functional, Salmonella enterica subsp. enterica serovar Typhi; settings: Salmonella enterica, ATCC 23564, 24 h; read-out: DIZ
Bacillus cereus [29] = test: Antimicrobial activity against Bacillus cereus MTCC 7350 after 24 hrs by broth micro serial dilution method; format: functional; settings: MTCC 7350, 24 h; summary of the method: as §3
Bacillus cereus [30] = test: Antimicrobial activity against Bacillus cereus MTCC 7350 assessed as diameter of inhibition zone at 20 uM after 24 hrs by Kirby -Baur disc diffusion method; format: functional; settings: MTCC 7350, 24 h, read-out: DIZ; summary of the method: as §4
Bacillus cereus [31] = test: Antimicrobial activity against Bacillus cereus MTCC 7350 assessed as diameter of inhibition zone at 40 uM after 24 hrs by Kirby -Baur disc diffusion method; format: functional; settings: MTCC 7350, 24 h, read-out: DIZ; summary of the method: as §4
Bacillus cereus [32] = test: Antimicrobial activity against Bacillus cereus MTCC 7350 assessed as diameter of inhibition zone at 80 uM after 24 hrs by Kirby -Baur disc diffusion method; format: functional; settings: MTCC 7350, 24 h, read-out: DIZ; summary of the method: as §4
Staphylococcus aureus [33] = test: Antimicrobial activity against Staphylococcus aureus ATCC 11632 after 24 hrs by broth micro serial dilution method; format: functional; settings: ATCC 11632, 24 h; summary of the method: as §3
Staphylococcus aureus [34] = test: Antimicrobial activity against Staphylococcus aureus ATCC 11632 assessed as diameter of inhibition zone at 20 uM after 24 hrs by Kirby -Baur disc diffusion method; format: functional; settings: ATCC 11632, 24 h, read-out: DIZ; summary of the method: as §4
Staphylococcus aureus [35] = test: Antimicrobial activity against Staphylococcus aureus ATCC 11632 assessed as diameter of inhibition zone at 40 uM after 24 hrs by Kirby -Baur disc diffusion method; format: functional; settings: ATCC 11632, 24 h, read-out: DIZ; summary of the method: as §4
Staphylococcus aureus [36] = test: Antimicrobial activity against Staphylococcus aureus ATCC 11632 assessed as diameter of inhibition zone at 80 uM after 24 hrs by Kirby -Baur disc diffusion method; format: functional; settings: ATCC 11632, 24 h, read-out: DIZ; summary of the method: as §4

COc1cc(/C=C/C(CC(/C=C/c2ccc(O)c(OC)c2)=N/c2ccc(S(=O)(=O)Nc3ccccn3)cc2)=N\c2ccc(S(=O)(=O)Nc3ccccn3)cc2)ccc1O
inhibition in vivo at 200 mg/kg (Mus musculus): 9.6%
IC50 (HCT-116): 50 µM
IC50 (QG-56): 100 µM
IC50 (HeLa): 50 µM
IC50 (HepG2): 100 µM
MIC (Trichoderma viride [1]): 20 µM (≈ 16.6 µg/mL)
zone of inhibition at 20 µM (Trichoderma viride [2]): 10 mm
zone of inhibition at 40 µM (Trichoderma viride [3]): 13 mm
zone of inhibition at 80 µM (Trichoderma viride [4]): 17 mm
MIC (Curvularia lunata [5]): 80 µM (≈ 66.5 µg/mL)
zone of inhibition at 20 µM (Curvularia lunata [6]): 9 mm
zone of inhibition at 40 µM (Curvularia lunata [7]): 9 mm
MIC (Aspergillus flavus [8]): > 80 µM
zone of inhibition at 80 µM (Curvularia lunata [9]): 12 mm
inhibition zone (IZ) (Aspergillus flavus [10]): inactive
zone of inhibition at 40 µM (Aspergillus flavus [11]): 9 mm
zone of inhibition at 80 µM (Aspergillus flavus [12]): 11 mm
MIC (Aspergillus niger [13]): 80 µM (≈ 66.5 µg/mL)
inhibition zone (IZ) (Aspergillus niger [14]): inactive
zone of inhibition at 40 µM (Aspergillus niger [15]): 9 mm
zone of inhibition at 80 µM (Aspergillus niger [16]): 12 mm
MIC (Escherichia coli [17]): 40 µM (≈ 33.2 µg/mL)
zone of inhibition at 20 µM (Escherichia coli [18]): 12 mm
zone of inhibition at 40 µM (Escherichia coli [19]): 16 mm
zone of inhibition at 80 µM (Escherichia coli [20]): 17 mm
MIC (Pseudomonas aeruginosa [21]): 40 µM (≈ 33.2 µg/mL)
zone of inhibition at 20 µM (Pseudomonas aeruginosa [22]): 13 mm
zone of inhibition at 40 µM (Pseudomonas aeruginosa [23]): 16 mm
zone of inhibition at 80 µM (Pseudomonas aeruginosa [24]): 18 mm
MIC (Salmonella typhi [25]): 40 µM (≈ 33.2 µg/mL)
zone of inhibition at 20 µM (Salmonella typhi [26]): 12 mm
zone of inhibition at 40 µM (Salmonella typhi [27]): 17 mm
zone of inhibition at 80 µM (Salmonella typhi [28]): 19 mm
MIC (Bacillus cereus [29]): 40 µM (≈ 33.2 µg/mL)
zone of inhibition at 20 µM (Bacillus cereus [30]): 10 mm
zone of inhibition at 40 µM (Bacillus cereus [31]): 15 mm
zone of inhibition at 80 µM (Bacillus cereus [32]): 18 mm
MIC (Staphylococcus aureus [33]): 40 µM (≈ 33.2 µg/mL)
zone of inhibition at 20 µM (Staphylococcus aureus [34]): 13 mm
zone of inhibition at 40 µM (Staphylococcus aureus [35]): 17 mm
zone of inhibition at 80 µM (Staphylococcus aureus [36]): 19 mm
